According to ChEMBL document CHEMBL4342471, “Discovery of Thieno[2,3-d]pyrimidine-Based Hydroxamic Acid Derivatives as Bromodomain-Containing Protein 4/Histone Deacetylase Dual Inhibitors Induce Autophagic Cell Death in Colorectal Carcinoma Cells” (J Med Chem, 2020):
The source made the active and inactive calls. The calls are words filed in the database; no cut-off is given here.

Columns and labels:
HCT-116 [1] = assay: Induction of apoptotic cell death in human HCT116 cells assessed as change in nuclear morphology at 0.2 to 0.5 uM after 12 hrs by Hoechst 33258 staining based fluorescence microscopy analysis; assay type: functional
How it was run: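 Nuclear morphology was examined by Hoechst 33258 staining in HCT-116 cells after treatment at 0.2 or 0.5 μM.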

[2] = target: T1, Bromodomain-containing protein 4 (Homo sapiens, UniProt O60885); assay: Inhibition of GST-tagged BRD4 bromodomain (unknown origin) using biotinylated histone H4KAc peptide (1 to 21 residues) as substrate by HTRF assay
DLD-1 = assay: Antiproliferative activity against human DLD1 cells assessed as reduction in cell viability measured after 24 to 48 hrs by MTT assay; assay type: functional, cell-based
[3] = target: Bromodomain testis-specific protein (Homo sapiens, UniProt Q58F21); assay: Inhibition of human recombinant His-tagged BRDT BD1 domain expressed in Escherichia coli BL21(DE3)-R3-pRARE2 cells by AlphaScreen assay
Histone deacetylase 11 = Histone deacetylase 11 (Homo sapiens, UniProt Q96DB2); assay: Inhibition of HDAC11 (unknown origin) using biotinylated histone H3 KAc peptide (1 to 21 residues) as substrate by HTRF assay
[4] = target: Polyamine deacetylase HDAC10 (Homo sapiens, UniProt Q969S8); assay: Inhibition of HDAC10 (unknown origin) using biotinylated histone H3 KAc peptide (1 to 21 residues) as substrate by HTRF assay
Histone deacetylase 8 = Histone deacetylase 8 (Homo sapiens, UniProt Q9BY41); assay: Inhibition of HDAC8 (unknown origin) using biotinylated histone H3 KAc peptide (1 to 21 residues) as substrate by HTRF assay
Histone deacetylase 4 = Histone deacetylase 4 (Homo sapiens, UniProt P56524); assay: Inhibition of HDAC4 (unknown origin) using biotinylated histone H3 KAc peptide (1 to 21 residues) as substrate by HTRF assay
Histone deacetylase 3 = Histone deacetylase 3 (Homo sapiens, UniProt O15379); assay: Inhibition of HDAC3 (unknown origin) using biotinylated histone H3 KAc peptide (1 to 21 residues) as substrate by HTRF assay
Histone deacetylase 1 = Histone deacetylase 1 (Homo sapiens, UniProt Q13547); assay: Inhibition of HDAC1 (unknown origin) using biotinylated histone H3 KAc peptide (1 to 21 residues) as substrate by HTRF assay
HCT-116 [5] = assay: Induction of apoptosis in human HCT116 cells assessed as apoptotic cells at 0.5 uM by Annexin-V FITC/propidium iodide staining-based flow cytometry (reference value: 6.3 +/- 0.4 %); assay type: functional
[6] = target: T1, Bromodomain-containing protein 4; assay: Inhibition of BRD4 in human HCT116 cells assessed as reduction in C-myc level at 0.2 to 0.5 uM measured after 24 hrs by Western blot analysis; assay type: cell-based
[7] = target: T1, Bromodomain-containing protein 4; assay: Inhibition of BRD4 in human HCT116 cells assessed as induction of autophagic vacuole formation in cytoplasm at 0.5 uM measured after 24 hrs by transmitted electron microscopy; assay type: cell-based
How it was run: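 HCT-116 cells were incubated with 0.5 μM compound for 24 hours, fixed, and imaged by transmission electron microscopy for cytoplasmic autophagic vacuoles.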

[8] = target: T1, Bromodomain-containing protein 4; assay: Inhibition of BRD4 in human HCT116 cells assessed as induction of autophagy by measuring upregulation of beclin1 expression at 0.2 to 0.5 uM measured after 24 hrs by Western blot analysis; assay type: cell-based
HCT-116 [9] = assay: Cytotoxicity against human HCT116 cells assessed as reduction in cell viability at 0.5 uM incubated for 24 to 48 hrs in presence of 500 uM type 3 PI3K inhibitor, 3-MA by MTT assay; assay type: functional, cell-based
How it was run: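 HCT-116 viability was read by MTT after treatment with 0.5 μM compound, with or without the autophagy inhibitor 3-MA at 500 μM.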

[10] = target: T1, Bromodomain-containing protein 4; assay: Inhibition of BRD4 in human HCT116 cells transfected with ATG5 siRNA assessed as activation of AMPK-alpha at 0.5 uM by Western blot analysis; assay type: cell-based
How it was run: (§1)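 HCT-116 cells first transfected with ATG5 siRNA or scramble siRNA; after silencing, exposed to 0.5 µM test agent or normal saline, then ATG5, AMPKα, p-AMPKα, p62 and LC3 protein assessed by western blot.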

[11] = target: T1, Bromodomain-containing protein 4; assay: Inhibition of BRD4 in human HCT116 cells transfected with ATG5 siRNA assessed as induction of autophagy by measuring LC3 cleavage at 0.5 uM by Western blot analysis; assay type: cell-based; how it was run: as §1
HCT-116 [12] = assay: Antitumor activity against human HCT116 cells xenografted in BALB/cAnNCrl mouse assessed as average tumor growth inhibition at 15 to 30 mg/kg, po administered on day 1 to day 19 relative to control; assay type: functional
How it was run: (§2)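 HCT-116 xenografts in mice were given the test agent orally at 15 or 30 mg/kg, with a saline control group, over 19 days. Tumor volume was followed during treatment and tumors were weighed at the end. Body weight was monitored. Inhibition is expressed as treatment-to-control (T/C) ratio.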

HCT-116 [13] = assay: Antitumor activity against human HCT116 cells xenografted in BALB/cAnNCrl mouse assessed as reduction in tumor volume by measuring T/C ratio at 15 mg/kg, po administered on day 1 to day 19 relative to control; assay type: functional; how it was run: as §2
[14] = Toxicity in BALB/cAnNCrl mouse xenografted with human HCT116 cells assessed as effect on lung morphological changes at 15 to 30 mg/kg, po administered on day 1 to day 19 measured on day 19 by hematoxylin and eosin staining based assay; assay type: organism-based; settings: in vivo
How it was run: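 HCT-116 xenograft mice dosed orally at 15 or 30 mg/kg for 19 days, saline as vehicle control; body weights tracked, and main organs sectioned and H&E-stained at study end.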

[15] = Tmax in Sprague-Dawley rat at 30 mg/kg, po measured up to 1440 mins by UPLC-QTOF/MS analysis; assay type: ADME, organism-based; settings: in vivo
[16] = Half life in Sprague-Dawley rat at 30 mg/kg, po measured up to 1440 mins by UPLC-QTOF/MS analysis; assay type: ADME, organism-based; settings: in vivo
[17] = Oral bioavailability in Sprague-Dawley rat at 30 mg/kg measured up to 1440 mins by UPLC-QTOF/MS analysis; assay type: ADME, organism-based; settings: in vivo
Homo sapiens [18] = organism: Homo sapiens; assay: Inhibition of BRD4/HDAC in human HCT116 cells assessed as increase in IL6 mRNA level at 0.5 uM after 24 hrs by RT-PCR analysis; assay type: cell-based
How it was run: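 HCT-116 cells incubated 24 h with test agent (0.5 µM, 2.0 µM or 10 µM depending on compound); IL6, OSM, LIF and CTF1 mRNA levels then quantified.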

Homo sapiens [19] = organism: Homo sapiens; assay: Inhibition of BRD4/HDAC in human HCT116 cells assessed as inhibition of IL6-JAK-STAT3 signaling pathway by measuring decrease in JAK1 expression at 0.5 uM after 24 hrs by Western blot analysis; assay type: cell-based
How it was run: (§3)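 HCT-116 cells treated 24 h with 0.5 µM, 5.0 µM or 10 µM test agent depending on compound; OSMR, LIFR and downstream pathway proteins detected by western blot.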

Homo sapiens [20] = organism: Homo sapiens; assay: Inhibition of BRD4/HDAC in human HCT116 cells assessed as inhibition of IL6-JAK-STAT3 signaling pathway by measuring decrease in STAT3 phosphorylation at 0.5 uM after 24 hrs by Western blot analysis; assay type: cell-based; how it was run: as §3

Chain of Histone deacetylase 1 (Q13547 whole entry, the tested form may be a part): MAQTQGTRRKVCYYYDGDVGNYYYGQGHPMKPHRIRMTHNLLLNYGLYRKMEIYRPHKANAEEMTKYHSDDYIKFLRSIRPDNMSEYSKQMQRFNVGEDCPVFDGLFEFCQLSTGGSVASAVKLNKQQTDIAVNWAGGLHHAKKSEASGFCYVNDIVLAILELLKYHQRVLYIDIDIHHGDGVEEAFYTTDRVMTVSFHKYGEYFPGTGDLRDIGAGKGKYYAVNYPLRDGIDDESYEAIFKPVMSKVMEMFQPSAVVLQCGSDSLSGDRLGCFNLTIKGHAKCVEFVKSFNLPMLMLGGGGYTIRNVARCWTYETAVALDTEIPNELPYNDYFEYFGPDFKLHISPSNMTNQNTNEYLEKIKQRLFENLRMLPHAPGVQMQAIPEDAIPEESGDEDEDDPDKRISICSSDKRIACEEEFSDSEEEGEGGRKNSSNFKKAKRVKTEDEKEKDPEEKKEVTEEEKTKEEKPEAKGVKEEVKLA
Chain of Polyamine deacetylase HDAC10 (Q969S8 whole entry, the tested form may be a part): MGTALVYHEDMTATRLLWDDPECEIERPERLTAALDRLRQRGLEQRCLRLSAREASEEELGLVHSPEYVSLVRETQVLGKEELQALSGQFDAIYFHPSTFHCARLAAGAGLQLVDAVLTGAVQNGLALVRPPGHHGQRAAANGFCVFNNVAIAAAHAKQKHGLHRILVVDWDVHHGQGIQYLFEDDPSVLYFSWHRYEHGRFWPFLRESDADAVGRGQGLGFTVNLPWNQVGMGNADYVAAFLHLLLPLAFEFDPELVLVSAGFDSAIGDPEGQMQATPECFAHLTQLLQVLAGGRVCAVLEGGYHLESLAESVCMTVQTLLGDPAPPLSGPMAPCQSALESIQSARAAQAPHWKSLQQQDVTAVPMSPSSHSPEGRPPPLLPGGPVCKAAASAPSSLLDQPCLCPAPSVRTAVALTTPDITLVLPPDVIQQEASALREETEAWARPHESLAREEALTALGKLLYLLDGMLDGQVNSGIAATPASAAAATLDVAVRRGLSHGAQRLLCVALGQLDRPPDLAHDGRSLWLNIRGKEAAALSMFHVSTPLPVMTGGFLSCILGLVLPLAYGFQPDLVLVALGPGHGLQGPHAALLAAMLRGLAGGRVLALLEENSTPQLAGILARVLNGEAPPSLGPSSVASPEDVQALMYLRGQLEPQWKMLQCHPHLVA
Chain of Histone deacetylase 8 (Q9BY41 whole entry, the tested form may be a part): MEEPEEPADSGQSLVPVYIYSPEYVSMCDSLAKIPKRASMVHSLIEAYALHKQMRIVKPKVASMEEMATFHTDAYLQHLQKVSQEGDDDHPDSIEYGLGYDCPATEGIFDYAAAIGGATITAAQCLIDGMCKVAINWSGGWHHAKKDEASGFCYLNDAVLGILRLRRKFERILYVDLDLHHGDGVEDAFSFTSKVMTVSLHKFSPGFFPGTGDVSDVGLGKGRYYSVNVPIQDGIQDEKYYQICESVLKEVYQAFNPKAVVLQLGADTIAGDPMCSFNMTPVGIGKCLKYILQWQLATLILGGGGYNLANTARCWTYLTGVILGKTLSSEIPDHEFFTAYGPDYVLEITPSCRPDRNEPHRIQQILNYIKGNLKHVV
Chain of Histone deacetylase 3 (O15379 whole entry, the tested form may be a part): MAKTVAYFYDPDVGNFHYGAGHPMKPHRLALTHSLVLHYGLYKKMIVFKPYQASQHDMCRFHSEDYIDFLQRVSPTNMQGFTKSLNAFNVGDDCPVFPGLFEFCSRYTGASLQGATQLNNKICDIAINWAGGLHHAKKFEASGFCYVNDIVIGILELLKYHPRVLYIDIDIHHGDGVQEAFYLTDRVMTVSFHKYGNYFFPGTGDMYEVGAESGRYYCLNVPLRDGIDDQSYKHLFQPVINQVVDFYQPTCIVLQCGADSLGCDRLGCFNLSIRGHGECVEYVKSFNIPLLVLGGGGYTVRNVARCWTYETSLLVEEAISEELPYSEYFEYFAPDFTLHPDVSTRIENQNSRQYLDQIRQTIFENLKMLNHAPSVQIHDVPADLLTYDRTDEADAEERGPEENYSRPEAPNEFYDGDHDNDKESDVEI
Chain of Histone deacetylase 4 (P56524 whole entry, the tested form may be a part): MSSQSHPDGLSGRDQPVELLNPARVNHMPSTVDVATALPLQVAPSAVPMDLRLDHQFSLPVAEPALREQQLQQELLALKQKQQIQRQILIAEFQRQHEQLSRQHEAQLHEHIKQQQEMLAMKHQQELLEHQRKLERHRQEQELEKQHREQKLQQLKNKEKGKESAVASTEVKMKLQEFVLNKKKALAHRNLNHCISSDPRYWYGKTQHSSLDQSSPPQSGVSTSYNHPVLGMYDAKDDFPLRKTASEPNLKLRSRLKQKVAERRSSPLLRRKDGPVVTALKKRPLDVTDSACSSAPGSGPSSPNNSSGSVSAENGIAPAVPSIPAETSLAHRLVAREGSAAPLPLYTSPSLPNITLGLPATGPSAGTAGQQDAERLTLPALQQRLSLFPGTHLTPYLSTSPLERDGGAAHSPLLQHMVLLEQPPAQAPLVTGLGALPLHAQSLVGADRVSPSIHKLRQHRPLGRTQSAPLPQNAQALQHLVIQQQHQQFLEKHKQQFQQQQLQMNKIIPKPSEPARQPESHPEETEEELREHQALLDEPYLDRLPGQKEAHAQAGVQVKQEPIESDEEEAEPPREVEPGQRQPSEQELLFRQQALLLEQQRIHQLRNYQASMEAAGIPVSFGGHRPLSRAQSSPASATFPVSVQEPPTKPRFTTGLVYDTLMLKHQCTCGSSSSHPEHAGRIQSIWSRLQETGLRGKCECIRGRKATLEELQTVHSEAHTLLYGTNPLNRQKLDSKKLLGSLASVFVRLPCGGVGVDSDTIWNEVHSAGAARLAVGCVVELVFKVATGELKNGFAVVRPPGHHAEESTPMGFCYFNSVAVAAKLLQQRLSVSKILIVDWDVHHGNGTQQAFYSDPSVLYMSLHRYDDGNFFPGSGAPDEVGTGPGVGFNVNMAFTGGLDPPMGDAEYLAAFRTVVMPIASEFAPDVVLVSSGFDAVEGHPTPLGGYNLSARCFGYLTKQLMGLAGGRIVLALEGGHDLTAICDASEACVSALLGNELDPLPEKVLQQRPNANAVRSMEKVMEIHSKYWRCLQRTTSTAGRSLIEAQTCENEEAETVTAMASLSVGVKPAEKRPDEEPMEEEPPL
Chain of Histone deacetylase 11 (Q96DB2 whole entry, the tested form may be a part): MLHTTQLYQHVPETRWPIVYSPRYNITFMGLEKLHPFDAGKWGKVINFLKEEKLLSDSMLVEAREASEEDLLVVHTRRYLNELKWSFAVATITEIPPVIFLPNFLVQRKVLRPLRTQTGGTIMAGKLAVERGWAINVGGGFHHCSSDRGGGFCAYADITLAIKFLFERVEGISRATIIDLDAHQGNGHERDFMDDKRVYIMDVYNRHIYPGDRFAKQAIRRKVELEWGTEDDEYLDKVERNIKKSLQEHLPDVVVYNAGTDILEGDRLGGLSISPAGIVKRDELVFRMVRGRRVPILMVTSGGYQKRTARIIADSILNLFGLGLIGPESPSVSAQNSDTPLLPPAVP

IC50 [2]: 710 nM
IC50 (DLD-1): 2110 nM
IC50 [3]: > 20000 nM
IC50 (Histone deacetylase 11): > 10000 nM
IC50 [4]: 923 nM
IC50 (Histone deacetylase 8): 167 nM
IC50 (Histone deacetylase 4): > 10000 nM
IC50 (Histone deacetylase 3): 75 nM
IC50 (Histone deacetylase 1): 46 nM
inhibition [6]: Active
inhibition [7]: Active
inhibition [8]: Active
inhibition [10]: Active
inhibition [11]: inactive
SMILES: Cc1cc(-c2nc3sc4c(c3c(=O)[nH]2)CCN(C)C4)cc(C)c1OCCCCCC(=O)NO
Activity (HCT-116 [1]): Active
Activity (HCT-116 [5]): 45.3%
Activity (HCT-116 [9]): inactive
growth inhibition (GI) (HCT-116 [12]): 68.8%
T/C (HCT-116 [13]): 42.7%
Activity [14]: Non-Toxic
Tmax [15]: 1.53 h
half-life [16]: 4.8 h
bioavailability [17]: 40.5%
inhibition (Homo sapiens [18]): Active
inhibition (Homo sapiens [19]): Active
inhibition (Homo sapiens [20]): Active
